Compound activity: PubChem BioAssay, Johns Hopkins Ion Channel Center
RGS4 act – RGS4 potentiation or activation; HEK293 M3R/inducible RGS4, carbachol calcium flux Fluo4; hits give low values; B-score at 10 µM; 310,000 tested, 0.92% active;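 active = B-score of the integrated calcium signal more than 4 SD below the library mean, with starting fluorescence not abnormally high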;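 also: negative B-score means reduced calcium response which marks RGS4 activation or potentiation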
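test system = HEK293 cells with stable M3R and inducible RGS4 | schedule = recording 10 s baseline at 1 Hz, 100 s post-agonist | technique = Fluo4-AM (2 µM) calcium-flux fluorescence, kinetic read | measure = Agonist-evoked peak-minus-minimum fluorescence over baseline, integrated ratio, B score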
MrgX1 antagonist – human MrgX1 receptor antagonism, primary screen | B-score at 10 µM | 310,000 tested, 1.3% active | MRGX1-HEK293 calcium flux, Fluo-4, BAM8-22 antagonism; hits give low values;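 active = calcium-response B-score plate-corrected more than 3 library SD below zero, starting fluorescence within 5 deviations, no agonist response on first addition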;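 also: peak minus trough fluorescence over baseline after final BAM8-22 challenge near maximal dose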
Target sequence (Q96LB2 whole entry, looked up): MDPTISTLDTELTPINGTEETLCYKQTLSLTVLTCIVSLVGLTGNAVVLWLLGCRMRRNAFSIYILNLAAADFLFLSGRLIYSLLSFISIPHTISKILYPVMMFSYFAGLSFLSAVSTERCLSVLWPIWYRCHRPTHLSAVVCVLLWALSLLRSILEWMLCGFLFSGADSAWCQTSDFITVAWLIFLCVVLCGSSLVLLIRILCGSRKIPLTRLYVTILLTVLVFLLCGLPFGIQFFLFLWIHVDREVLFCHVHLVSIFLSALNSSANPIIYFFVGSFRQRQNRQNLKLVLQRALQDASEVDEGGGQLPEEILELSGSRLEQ
RGS4 inh – human RGS4 inhibition | B-score at 10 µM | HEK293 M3R/RGS4 inducible, Fluo-4 calcium flux; hits give high values; triggered by carbachol at its EC20 | P49798 | 310,000 tested, 0.45% active;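 active = B-score, a plate-corrected calcium signal, over three deviations above library mean, with baseline fluorescence within five deviations of library mean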;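 also: RGS4 expression induced by doxycycline in cells with stable M3 receptor; B-score is computed from the integrated fluorescence ratio over baseline after carbachol; higher B-score means a larger calcium signal and so more RGS4 inhibition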
Target sequence (P49798 whole entry, looked up): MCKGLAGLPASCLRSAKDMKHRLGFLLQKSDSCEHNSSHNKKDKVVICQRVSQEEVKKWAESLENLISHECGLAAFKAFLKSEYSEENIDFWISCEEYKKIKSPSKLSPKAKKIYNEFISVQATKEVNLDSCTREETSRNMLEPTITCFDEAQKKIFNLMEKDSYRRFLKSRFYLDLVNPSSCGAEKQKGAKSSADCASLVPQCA
MrgX1 PAM – human MrgX1 positive allosteric modulation, primary screen | MrgX1-HEK293, Fluo-4 calcium flux, FDSS; hits give high values | 310,000 tested, 0.63% active | Q96LB2 | B-score at 10 µM;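 active = plate-corrected calcium response at least 3 library SD above typical, normal starting fluorescence, not activating the receptor alone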;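 also: compound read alongside a low EC10 to EC30 dose of BAM8-22 agonist; peak minus trough fluorescence over baseline measured at the second addition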
MrgX1 ag – agonists of human MrgX1 receptor; Q96LB2; MrgX1-HEK293 cells, Fluo-4 calcium fluorescence, agonist mode; hits give high values; B-score at 10 µM; 310,000 tested, 0.44% active;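 active = calcium response B-score plate-corrected fluorescence ratio at least 3 library SD, with starting fluorescence B-score inside 5 SD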
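Material: MrgX1-expressing HEK293 cells; input: 15,000 cells per well; doses: test compound given as first of three sequential additions; schedule: overnight plating before 1 h dye loading; technique: Fluo-4 NW calcium-flux fluorescence, kinetic read; evaluation: baseline-normalised fluorescence change ratio, B-scored; control set: plate-wise positive and negative controls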
Numbers without * were called inactive; i = inactive; . = no result given. Rows were chosen to be rich in hits. Some 3.5% of all compounds tested hit in one or more screens of this group.

SMILES | RGS4 act | MrgX1 antagonist | RGS4 inh | MrgX1 PAM | MrgX1 ag
COc1ccc(-c2csc3ncnc(NCCO)c23)cc1 | i | i | i | i | i
FC(F)(F)c1cccc(CN2CCC(c3cc(-c4cccs4)n[nH]3)CC2)c1 | i | i | i | i | i
O=C(/C=C/c1ccccc1)c1cc(Br)ccc(=O)c1O | i | i | i | 11* | i
CC1C=CCC2C(=O)N(c3cccc(C(=O)Nc4ccc(F)cc4)c3)C(=O)C12 (stereo not given) | i | i | i | i | i
COC(=O)C1CCN(C(=O)COC(=O)CSc2ccc(C(N)=O)cc2[N+](=O)[O-])CC1 | i | -6.4* | i | i | i
COc1cc(NC(=O)COC(=O)[C@@H]2CCCN2S(=O)(=O)c2ccc(Cl)cc2)cc(OC)c1OC | . | i | . | 8.9* | i
COc1ccc(OC)c(S(=O)(=O)ON2C(=O)c3ccccc3C2=O)c1 | i | i | i | i | i
Cc1cc2oc(=O)cc(CN(C)Cc3ccccc3)c2cc1C(C)C | i | i | i | i | i
CCOc1ccc(NC(=O)CN(C)C(=O)CC(NC(=O)c2ccccc2)c2ccccc2)cc1OCC (stereo not given) | i | i | i | i | 36*
CC1(c2nnc(-c3ccc(Cl)cc3)o2)CC(c2cccc(Cl)c2)=NO1 (stereo not given) | i | -5.9* | i | i | i
Cc1nc2ccccn2c1C(=O)N/N=C/c1ccccc1 | i | i | i | i | i
Cc1ccc(C(C)C)c(OCCN(C)C)c1 | -7.1* | i | i | i | i
O=[N+]([O-])c1ccc(NC(=S)NCCc2ccccc2)cc1 | i | -4.9* | i | i | i
Cc1cc(C)c(C(=O)C(C)OC(=O)C2=COCCO2)cc1C (stereo not given) | i | i | i | 7.6* | i
CCCC(=O)N(Cc1cccnc1)c1nc2c(OC)ccc(Cl)c2s1 | i | i | i | i | i
Cc1ccccc1NC(=O)CCN1CCN(Cc2ccccc2)CC1 | i | i | i | i | i
CCCCCCCNC(=O)C1(CC2CC(c3cccc(Br)c3)=NO2)CCNCC1 (stereo not given) | i | i | i | i | i
Oc1oc(-c2ccccc2)nc1/C=N/c1nccs1 | i | i | i | i | i
CCCOc1ccc(C(=O)NNC(=S)NC(=O)c2ccccc2[N+](=O)[O-])cc1 | i | i | i | 8.4* | i
COCCn1nnnc1C(c1cccs1)N1CCN(c2nc3ccccc3s2)CC1 (stereo not given) | i | i | i | i | i
COc1cc(N2CCCC2)c(OC)cc1/C=C(/C#N)c1ccc(F)cc1 | i | -4.9* | i | i | i
COc1ccccc1NC(=S)NNC(=O)c1ccncc1 | i | i | i | i | 28*
COc1ccccc1N1CCN(Cc2nc(-c3ccc(F)cc3)oc2C)CC1 | i | i | i | i | i
CN(C)CCN(C(=O)c1ccc(S(=O)(=O)N(C)C)cc1)c1nc2cc3c(cc2s1)OCCO3 | i | i | i | i | i
CSCCC(NC(=O)COc1ccccc1)C(=O)N1CCN(C(C)=O)CC1 (stereo not given) | i | i | i | i | i
SMILES | RGS4 act | MrgX1 antagonist | RGS4 inh | MrgX1 PAM | MrgX1 ag
Cc1ccc(/C=N/NC(=O)Cc2cccn2C)cc1 | i | i | i | 6.7* | i
CC(C)Cn1nc(C(=O)OCC(=O)NCC(F)(F)F)c2ccccc2c1=O | i | i | i | i | i
O=C1c2ccccc2NC(c2cccc(Cl)c2)N1N=C1CCCCCC1 (stereo not given) | i | i | i | 8.6* | i
O=c1c(-c2ccc(O)cc2)coc2cc(O)ccc12 | i | -7.8* | i | i | i
COc1cccc(/C=N/Nc2snc(SC)c2C#N)c1O | i | -5.4* | i | i | i
CC(C)N1CCC(NC(=O)NC2CCCCC2)CC1 | i | i | i | i | i
O=[N+]([O-])c1cccc(/C=N/Nc2nc(NCc3ccccc3)nc(N3CCOCC3)n2)c1O | i | i | i | i | 34*
Cc1nc(NC(=O)CSc2nnc(-c3ccccc3)c(-c3ccccc3)n2)c(Cl)cc1Cl | -7.2* | i | i | i | i
O=C1/C(=C\c2cccc([N+](=O)[O-])c2O)SC(=S)N1Cc1ccccc1 | i | -8* | i | i | i
COc1ccc(/C=C2\SC(=S)N(NS(=O)(=O)c3ccccc3)C2=O)c(OC)c1 | -7.5* | -8.7* | i | i | i
O=C(Nc1cccnc1Cl)c1ccc(Cl)cc1 | i | i | i | i | i
O=C1CCC(/C=C/c2ccccc2)=NN1Cc1ccccc1 | i | i | i | 10* | i
Cn1c(=O)c2nc3ccccc3nc2n(C)c1=O | -7.5* | i | i | i | i
COc1ccc2c(C)cc(N3CCN(Cc4ccccc4)CC3)nc2c1 | i | i | i | i | i
Cc1ccc(C2C=NN(c3ccccc3)C2=O)cc1 (stereo not given) | i | i | i | i | i
COc1ccc(N2C(=O)CC(Sc3nc4ccccc4s3)C2=O)cc1 (stereo not given) | i | i | i | i | i
COc1ccc(/C=N/Nc2cc(C)nc3c(C)cccc23)cc1 | i | -4.6* | i | i | i
CCOC(=O)N1CCN(/C=C(\C#N)c2nc3ccccc3s2)CC1 | i | -7.1* | i | i | i
Brc1ccc(C2=Nn3c(nnc3-c3cccnc3)SC2)s1 | i | i | i | i | i
O=C(COC(=O)c1cccc([N+](=O)[O-])c1)c1ccc(OCc2ccccc2)cc1 | -8.4* | i | i | i | i
COc1ccc2c(/C=C/c3cc[n+](C)cc3)c[nH]c2c1 | i | -5.8* | i | i | i
CC(=O)NC1=NC(=O)/C(=C/c2cc(C)n(-c3ccc(NC(C)=O)cc3)c2C)S1 | i | -4.5* | i | i | i
COc1ccccc1C(=O)COC(=O)c1ccccc1OCC(=O)Nc1ccc(SC(F)F)cc1 | -7.8* | i | i | i | i
CCn1c(SCC(=O)Nc2ccc3c(c2)oc2ccccc23)nnc1-c1ccc(N)cc1 | i | i | 8* | i | i
COc1cccc(/C=N/Nc2nc(Nc3ccc([N+](=O)[O-])cc3)nc(N3CCCC3)n2)c1O | -9.2* | i | i | i | i
C/C(=N\Nc1ccc(C(=O)O)cc1)c1ccc2c(c1)Nc1ccccc1S2 | i | i | i | i | i
CC(=O)c1ccc(OCC(=O)NC2CCS(=O)(=O)C2)cc1 (stereo not given) | i | i | i | i | i
O=C(c1ccc(=O)n(Cc2ccc(Cl)c(Cl)c2)c1)N1CCOCC1 | i | -7.4* | i | i | i
